From ChEMBL document CHEMBL1152769, “Exploiting the pyrazolo[3,4-d]pyrimidin-4-one ring system as a useful template to obtain potent adenosine deaminase inhibitors” (J Med Chem, 2009) come the findings set out here.

The term Ki denotes the dissociation constant of the complex between target and ligand, obtained from inhibition or displacement. Low values mean tighter binding, high ones weaker binding.

Calls of active or inactive are those of the source. The calls are words filed in the database; no cut-off is given here.

The nature of data set [1]: Inhibition of bovine spleen adenosine deaminase type 9 by spectrophotometry. Details: species or system Bos taurus. An outline of the steps: (§1)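 Bovine spleen ADA type IX (0.3 nM) with 50 µM adenosine in 50 mM potassium phosphate, pH 7.2, at 30 °C. Deamination read as the A262 change over 2 min, against a substrate-free blank. DMSO ≤4% final. Screened at 10^-5 M; actives retested at 10-5 to 10-11 M in triplicate. IC50 taken by linear regression of log concentration-response, then converted to Ki by Cheng-Prusoff.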

A further data set is filed under the species Bos taurus. The data set can be described thus: Inhibition of bovine spleen adenosine deaminase type 9 at <= 10 uM by spectrophotometry. An outline of the steps: as §1
Data set [2] deals with Rattus norvegicus. In words: Antiinflammatory activity in DNBS-induced Sprague-Dawley rat colitis model assessed as reduction in DNBS-induced increase in colonic tissue malondialdehyde level at 0.25 umol/kg, ip for 7 days administered 1 day before colitis induction. The format is functional, organism-based. An outline of the steps:
(§2)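 Rats (male Sprague-Dawley) received intrarectal DNBS (15 mg in 50% ethanol), with ip dosing for 7 days from 1 day before; n=6 per group. Colon was taken at day 6, homogenized in cold 20 mmol/L Tris-HCl, pH 7.4, and spun 1500g for 10 min at 4 °C. MDA was measured by colorimetric kit and expressed as µmol per mg tissue.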

Data set [3] relates to Rattus norvegicus. The data set can be described thus: Antiinflammatory activity in DNBS-induced Sprague-Dawley rat colitis model assessed as reduction in DNBS-induced increase in colonic tissue malondialdehyde level at 5 to 45 umol/kg, ip for 7 days administered 1 day before colitis induction. It is filed as functional, organism-based. An outline of the steps:
as §2

In data set [4] the test system is Rattus norvegicus. The data set can be described thus: Antiinflammatory activity in DNBS-induced Sprague-Dawley rat colitis model assessed as reduction in DNBS-induced increase in colonic tissue TNFalpha level at 0.25 umol/kg, ip for 7 days administered 1 day before colitis induction. The format is functional, organism-based. In a few lines: (§3)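 In male Sprague-Dawley rats with intrarectal DNBS colitis (15 mg in 50% ethanol), dosing was ip for 7 days from 1 day before induction; six per group. Colon samples from day 6 were stored at -80 °C, homogenized at 4 °C in PBS, pH 7.2 (0.3 mL/100 mg), and centrifuged at 13400g for 20 min. TNF-α was measured by ELISA and expressed as pg/mg tissue.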

The subject of data set [5] is Rattus norvegicus. In words: Antiinflammatory activity in DNBS-induced Sprague-Dawley rat colitis model assessed as reduction in DNBS-induced increase in spleen weight at 0.25 umol/kg, ip for 7 days administered 1 day before colitis induction. The format is functional, organism-based. An outline of the steps:
(§4)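 Colitis was induced in male Sprague-Dawley rats (250-300 g) by intrarectal DNBS, 15 mg in 0.25 mL 50% ethanol, under isoflurane. Drug was given ip daily for 7 days from 1 day before induction; six rats per group; vehicle controls. Spleen was weighed at assessment 6 days after DNBS and expressed as % increase, as an index of systemic inflammation.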

For data set [6], the system named is Rattus norvegicus. In words: Antiinflammatory activity in DNBS-induced Sprague-Dawley rat colitis model assessed as reduction in DNBS-induced macroscopic damage in colon at 0.25 umol/kg, ip for 7 days administered 1 day before colitis induction. It is filed as functional, organism-based. In a few lines:
(§5)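 DNBS colitis was induced in male Sprague-Dawley rats (250-300 g): 15 mg in 0.25 mL 50% ethanol given intrarectally. Dosing was ip for 7 days, beginning 1 day before DNBS; n=6 per group; vehicle controls. Six days after DNBS, the whole colon was scored for macroscopic damage by two observers blinded to treatment.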

Data set [7] deals with Rattus norvegicus. The data set can be described thus: Antiinflammatory activity in DNBS-induced Sprague-Dawley rat colitis model assessed as DNBS-induced increase in spleen weight at 5 umol/kg, ip for 7 days administered 1 day before colitis induction. The format is functional. In a few lines: as §4
The test system of data set [8] is Rattus norvegicus. In words: Antiinflammatory activity in ip dosed Sprague-Dawley rat colitis model assessed as reduction in DNBS-induced increase in spleen weight administered for 7 days 1 day before colitis induction. It is filed as functional, organism-based. In a few lines: as §4
In data set [9] the test system is Rattus norvegicus. The data set can be described thus: Antiinflammatory activity in DNBS-induced Sprague-Dawley rat colitis model assessed as DNBS-induced increase in spleen weight at 45 umol/kg, ip for 7 days administered 1 day before colitis induction. It is filed as functional. In a few lines: as §4
In data set [10] the test system is Rattus norvegicus. The data set can be described thus: Antiinflammatory activity in DNBS-induced Sprague-Dawley rat colitis model assessed as DNBS-induced macroscopic damage in colon at 15 umol/kg, ip for 7 days administered 1 day before colitis induction. It is filed as functional. In a few lines:
as §5

Data set [11] concerns Rattus norvegicus. In words: Antiinflammatory activity in DNBS-induced Sprague-Dawley rat colitis model assessed as body weight loss at 5 umol/kg, ip for 7 days administered 1 day before colitis induction. The format is functional. An outline of the steps: (§6)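 Male Sprague-Dawley rats (250-300 g) under brief isoflurane received 15 mg DNBS in 0.25 mL 50% ethanol intrarectally, 8 cm proximal to anus. Drug was given ip for 7 days starting 1 day before DNBS; controls received vehicle; n=6 per group. Body weight was recorded daily from the start of dosing, and the change was taken at day 6 after DNBS.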

The test system of data set [12] is Rattus norvegicus. In words: Antiinflammatory activity in DNBS-induced Sprague-Dawley rat colitis model assessed as DNBS-induced macroscopic damage in colon at 5 umol/kg, ip for 7 days administered 1 day before colitis induction. The format is functional. An outline of the steps:
as §5

Data set [13] relates to Rattus norvegicus. In words: Antiinflammatory activity in DNBS-induced Sprague-Dawley rat colitis model assessed as body weight gain at 45 umol/kg, ip for 7 days administered 1 day before colitis induction. The format is functional. In a few lines:
as §6

In data set [14] the test system is Rattus norvegicus. The data set can be described thus: Toxicity in Sprague-Dawley rat assessed as behavioral changes at 5 to 45 umol/kg, ip for 7days. It is filed as organism-based. To be noted: in vivo, 168 h.
Data set [15] has as its system Rattus norvegicus. The data set can be described thus: Antiinflammatory activity in DNBS-induced Sprague-Dawley rat colitis model assessed as DNBS-induced macroscopic damage in colon at 45 umol/kg, ip for 7 days administered 1 day before colitis induction. It is filed as functional. In a few lines: as §5
The subject of data set [16] is Rattus norvegicus. In words: Antiinflammatory activity in ip dosed Sprague-Dawley rat colitis model assessed as reduction in DNBS-induced macroscopic damage in colon administered for 7 days 1 day before colitis induction. The format is functional, organism-based. An outline of the steps: as §5
Data set [17] has as its system Rattus norvegicus. The data set can be described thus: Toxicity in Sprague-Dawley rat assessed as variation in body weight at 5 to 45 umol/kg, ip for 7days. The format is organism-based. Particulars: in vivo, 168 h.
Data set [18] deals with Rattus norvegicus. The data set can be described thus: Antiinflammatory activity in DNBS-induced Sprague-Dawley rat colitis model assessed as DNBS-induced increase in colonic tissue TNFalpha level at 45 umol/kg, ip for 7 days administered 1 day before colitis induction. The format is functional. In a few lines: as §3
Data set [19] deals with Rattus norvegicus. The data set can be described thus: Antiinflammatory activity in DNBS-induced Sprague-Dawley rat colitis model assessed as DNBS-induced increase in spleen weight at 15 umol/kg, ip for 7 days administered 1 day before colitis induction. It is filed as functional. In a few lines:
as §4

Data set [20] relates to Rattus norvegicus. The data set can be described thus: Antiinflammatory activity in DNBS-induced Sprague-Dawley rat colitis model assessed as body weight loss at 15 umol/kg, ip for 7 days administered 1 day before colitis induction. It is filed as functional. In a few lines:
as §6

Data set [21] deals with Rattus norvegicus. The data set can be described thus: Antiinflammatory activity in ip dosed Sprague-Dawley rat colitis model assessed as reduction in DNBS-induced decrease in body weight administered for 7 days 1 day before colitis induction. It is filed as functional, organism-based. An outline of the steps:
as §6

Data set [22] deals with Rattus norvegicus. In words: Antiinflammatory activity in ip dosed Sprague-Dawley rat colitis model assessed as reduction in DNBS-induced increase in colonic tissue malondialdehyde level administered for 7 days 1 day before colitis induction. The format is functional, organism-based. An outline of the steps:
as §2

The test system of data set [23] is Rattus norvegicus. In words: Toxicity in Sprague-Dawley rat assessed as variation in food intake at 5 to 45 umol/kg, ip for 7days. Particulars: in vivo, 168 h. The format is organism-based.
Data set [24] deals with Rattus norvegicus. The data set can be described thus: Toxicity in Sprague-Dawley rat assessed as mortality at 5 to 45 umol/kg, ip for 7days. The format is organism-based. Particulars: in vivo, 168 h.
Data set [25] relates to Rattus norvegicus. The data set can be described thus: Antiinflammatory activity in ip dosed Sprague-Dawley rat colitis model assessed as reduction in DNBS-induced increase in colonic tissue TNFalpha level administered for 7 days 1 day before colitis induction. The format is functional, organism-based. In a few lines: as §3

The molecule `COc1ccc(NC(=O)Nc2ccc(Cn3cc4c(=O)[nH]cnc4n3)cc2)cc1` had an inhibition constant Ki in [1] of 28.3 nM.

Regarding `CCCCCCCCCCCn1cc2c(=O)[nH]cnc2n1`, the result in the data set filed under Bos taurus was inactive.

In the case of `CCCCCC[C@H]([C@H](C)O)n1cnc2c(N)ncnc21` [(+)-EHNA], the Ki in data set [1] stood at 1.14 nM.

`O=C(Nc1ccc(Cn2cc3c(=O)[nH]cnc3n2)cc1)Nc1ccc(OCc2ccccc2)cc1`: affinity in [1] was put at a Ki of 108 nM.

`O=C(Nc1ccc(F)cc1)Nc1ccc(Cn2cc3c(=O)[nH]cnc3n2)cc1` returned a Ki in data set [1] of 1.15 nM.

In turn, `O=C(Nc1ccccc1)Nc1ccc(Cn2cc3c(=O)[nH]cnc3n2)cc1` came in with a Ki in data set [1] of 2.42 nM.

Consider `O=C(Nc1ccc(Cc2ccccc2)cc1)Nc1ccc(Cn2cc3c(=O)[nH]cnc3n2)cc1`, for which, in data set [1], the affinity, expressed as Ki, was 186 nM.

Turning to `O=C(Nc1ccc(Cn2cc3c(=O)[nH]cnc3n2)cc1)c1ccc(C(F)(F)F)cc1`, the affinity in data set [1] corresponds to a Ki of 0.51 nM.

On to `CCCCCCCCCCn1cc2c(=O)[nH]cnc2n1`, for which the outcome in the data set listed under Bos taurus was inactive.

On to `C[C@@H]1C[C@H]2[C@@H]3CCC4=CC(=O)C=C[C@]4(C)[C@@]3(F)[C@@H](O)C[C@]2(C)[C@@]1(O)C(=O)CO`, for which the result in the data set with Rattus norvegicus [2], in the data set with Rattus norvegicus [3], in the data set on Rattus norvegicus [4], in the data set on Rattus norvegicus [5] and in the data set on Rattus norvegicus [6] was Active.

Turning to `O=C(Cc1ccccc1)Nc1ccc(Cn2cc3c(=O)[nH]cnc3n2)cc1`, the Ki in data set [1] turned out to be 47.9 nM.

Regarding `O=C(Nc1ccc(Cn2cc3c(=O)[nH]cnc3n2)cc1)c1ccccc1`, in data set [1], the Ki was 12.7 nM.

Turning to `O=C(Nc1ccc(Cn2cc3c(=O)[nH]cnc3n2)cc1)c1ccc(F)cc1`, in [1], the inhibition constant Ki worked out at 0.96 nM.

`CN(C)c1ccc(NC(=O)Nc2ccc(Cn3cc4c(=O)[nH]cnc4n3)cc2)cc1`: the affinity in data set [1], expressed as Ki, was 2.01 nM.

As to `O=C(Nc1ccc(Cn2cc3c(=O)[nH]cnc3n2)cc1)Nc1ccc(C(F)(F)F)cc1`, the Activity was 23.8% in the data set with Rattus norvegicus [7]; “Dose-dependent effect” in the data set on Rattus norvegicus [8]; 10.1% in the data set with Rattus norvegicus [9]; 5.6 in the data set with Rattus norvegicus [10]; 16.5 g in the data set on Rattus norvegicus [11]; 6.9 with Rattus norvegicus [12]. Moreover, the Activity was 2.3 g in the data set on Rattus norvegicus [13]; “Non-toxic” in the data set with Rattus norvegicus [14]; 4.3 with Rattus norvegicus [15]; “Dose-dependent effect” in the data set on Rattus norvegicus [16]; “Non-toxic” in the data set on Rattus norvegicus [17]; 5.8 pg/mg in the data set with Rattus norvegicus [18]. The Activity in the data set with Rattus norvegicus [19] was 18.9%; in the data set with Rattus norvegicus [20], 10.4 g; in the data set on Rattus norvegicus [21], “Dose-dependent effect”; in the data set with Rattus norvegicus [22] it was “Dose-dependent effect”; in the data set with Rattus norvegicus [23], “Non-toxic”; in the data set on Rattus norvegicus [24], “Non-toxic”. In the data set on Rattus norvegicus [25], the Activity result is “Dose-dependent effect”. The result with Rattus norvegicus [2] and in the data set with Rattus norvegicus [3] was Active. The Ki in data set [1] turned out to be 0.16 nM.

As to `CCCCCCCCCn1cc2c(=O)[nH]cnc2n1`, in the data set filed under Bos taurus, the outcome was inactive.

Regarding `O=C(NCc1ccccc1)Nc1ccc(Cn2cc3c(=O)[nH]cnc3n2)cc1`, affinity in data set [1] was put at a Ki of 85.7 nM.

For the molecule `COc1ccc(C(=O)Nc2ccc(Cn3cc4c(=O)[nH]cnc4n3)cc2)cc1`, in data set [1], the affinity, expressed as Ki, was 15.6 nM.
